# Reference: ChEMBL document CHEMBL1132160, “Structure-antiviral activity relationship in the series of pyrimidine and purine N-[2-(2-phosphonomethoxy)ethyl] nucleotide analogues. 1. Derivatives substituted at the carbon atoms of the base” (J Med Chem, 1999)
# Key:
# Human alphaherpesvirus 1 [1] = experiment: Inhibitory activity against herpes simplex virus type 1 (HSV-1) KOS strain; assay type: functional, organism-based
# How it was run: (§1)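 Confluent E6SM cell cultures were inoculated with 100 CCID50 of virus and allowed 1 h for adsorption. Residual virus was then removed, and the cells were incubated with test compound at 400, 200, 100, ... μg/mL. Viral cytopathicity was scored once it reached completion in untreated infected controls.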
# [2] = test system: Human immunodeficiency virus 2; experiment: Inhibition of human immunodeficiency virus type 2 (HIV-2) induced cytopathogenicity in CEM cells; assay type: functional, organism-based; settings: Human immunodeficiency virus 2, CCRF-CEM
# Cytomegalovirus [3] = experiment: Inhibitory activity against cytomegalovirus (CMV) Davis strain; assay type: functional, organism-based; settings: Human betaherpesvirus 5
# How it was run: (§2)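 HEL cell cultures, grown to confluence, received 100 CCID50 of virus. After 1 h adsorption, the inoculum was removed and the cultures were incubated with serial concentrations of compound (400, 200, 100, ... μg/mL).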
# Vaccinia virus = experiment: Inhibitory activity against vaccinia virus (VV); assay type: functional, organism-based; settings: Orthopoxvirus vaccinia
# How it was run: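 Confluent E6SM cell cultures were inoculated with 100 CCID50 of virus and left for 1 h adsorption, then residual virus was removed. Cultures were incubated with test compound at serial concentrations (400, 200, 100, ... μg/mL). Virus-induced cytopathicity was scored once it reached completion in untreated infected control cultures.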
# Human alphaherpesvirus 2 [4] = experiment: Inhibitory activity against herpes simplex virus type 2 (HSV-2) G strain; assay type: functional, organism-based; how it was run: as §1
# [5] = test system: Human immunodeficiency virus 1; experiment: Inhibition of human immunodeficiency virus type 1 (HIV-1) induced cytopathogenicity in CEM cells; assay type: functional, organism-based; settings: Human immunodeficiency virus 1, CCRF-CEM
# How it was run: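 CEM cells (~3 × 10⁵ cells/mL) were infected with 100 CCID50 of HIV-1 (IIIB)/mL and plated with dilutions of compound. After 4 days at 37 °C, giant cell formation was assessed microscopically.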
# [6] = Inhibitory activity against murine sarcoma virus induced transformation of murine C3H/3T3 embryo fibroblasts; assay type: functional, Mus musculus
# How it was run: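 Murine C3H/3T3 embryo fibroblasts were seeded at 5 × 10⁵ cells/mL. After 24 h they were infected with 80 focus-forming units of MSV for 90–120 min at 37 °C. The medium was then replaced with fresh medium containing various compound concentrations, and transformation was examined microscopically after 6 days.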
# Cytomegalovirus [7] = experiment: Inhibitory activity against cytomegalovirus (CMV) AD 169 strain; assay type: functional, organism-based; settings: Human betaherpesvirus 5; how it was run: as §2
# Human alphaherpesvirus 1 [8] = experiment: Inhibition of herpes simplex virus type 1 (HSV-1) F strain; assay type: functional, organism-based; how it was run: as §1
# Human alphaherpesvirus 2 [9] = experiment: Inhibitory activity against herpes simplex virus type 2 (HSV-2) Lyons strain; assay type: functional, organism-based; how it was run: as §1
# [10] = Inhibitory activity against herpes simplex virus type 2 (HSV-2) 196 strain; assay type: functional; how it was run: as §1
# Human alphaherpesvirus 1 [11] = experiment: Inhibitory activity against herpes simplex virus type 1 (HSV-1) McIntyre strain; assay type: functional, organism-based; how it was run: as §1
# [12] = test system: Human immunodeficiency virus 1; experiment: Inhibitory activity of compound against human immunodeficiency virus type 1 (HIV-1) induced cytopathogenicity in MT-4 cells; assay type: functional, organism-based; settings: Human immunodeficiency virus 1, MT4
# How it was run: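 Human MT-4 cells (~4 × 10⁵ cells/mL) were infected with 100 CCID50 of HIV-1 (IIIB)/mL and seeded into wells containing compound dilutions. After 5 days at 37 °C, viable cells were counted by trypan blue exclusion in a blood cell counting chamber.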
Compound,EC50 (Human alphaherpesvirus 1 [1]),EC50 [2],EC50 (Cytomegalovirus [3]),EC50 (Vaccinia virus),EC50 (Human alphaherpesvirus 2 [4]),EC50 [5],EC50 [6],EC50 (Cytomegalovirus [7]),EC50 (Human alphaherpesvirus 1 [8]),EC50 (Human alphaherpesvirus 2 [9]),EC50 [10],EC50 (Human alphaherpesvirus 1 [11]),EC50 [12]
CC(C)OP(=O)(COCCn1cnc2c(S)ncnc21)OC(C)C,> 400 µg/mL,> 100 µg/mL,> 50 µg/mL,> 400 µg/mL,> 400 µg/mL,> 100 µg/mL,> 40 µg/mL,> 50 µg/mL,–,–,–,–,–
Nc1nc(N)c2nc(Br)n(CCOCP(=O)(O)O)c2n1,20 µg/mL,> 100 µg/mL,12 µg/mL,300 µg/mL,20 µg/mL,> 100 µg/mL,2.43 µg/mL,8 µg/mL,7 µg/mL,20 µg/mL,70 µg/mL,20 µg/mL,–
CC(C)OP(=O)(O)COCCn1cnc2c(N)ncnc21,200 µg/mL,> 100 µg/mL,> 50 µg/mL,> 400 µg/mL,300 µg/mL,> 100 µg/mL,> 40 µg/mL,> 50 µg/mL,–,–,–,–,–
Nc1nc(Cl)c2ncn(CCOCP(=O)(O)O)c2n1,0.23 µg/mL,> 0.16 µg/mL,0.3 µg/mL,–,0.38 µg/mL,> 0.16 µg/mL,> 0.16 µg/mL,0.05 µg/mL,0.13 µg/mL,0.38 µg/mL,0.38 µg/mL,0.22 µg/mL,–
Nc1nnc(N)c2c1ncn2CCOCP(=O)(O)O,> 200 µg/mL,> 100 µg/mL,> 50 µg/mL,> 200 µg/mL,> 200 µg/mL,> 100 µg/mL,124 µg/mL,> 50 µg/mL,> 200 µg/mL,> 200 µg/mL,> 200 µg/mL,> 200 µg/mL,–
Nc1nc(=O)n(CCOCP(=O)(O)O)cc1Br,20 µg/mL,> 100 µg/mL,33 µg/mL,> 400 µg/mL,150 µg/mL,> 100 µg/mL,19.2 µg/mL,30 µg/mL,40 µg/mL,70 µg/mL,100 µg/mL,70 µg/mL,–
CC(C)CCCCCOP(=O)(COCCn1cnc2c(Cl)nc(N)nc21)OCCCCCC(C)C,> 16 µg/mL,> 4 µg/mL,1 µg/mL,> 16 µg/mL,> 16 µg/mL,> 4 µg/mL,> 8 µg/mL,0.86 µg/mL,–,–,–,–,–
Nc1nc(O)nc2c1ncn2CCOCP(=O)(O)O,> 400 µg/mL,> 100 µg/mL,> 50 µg/mL,> 50 µg/mL,> 400 µg/mL,> 100 µg/mL,123 µg/mL,> 50 µg/mL,–,–,–,–,–
Nc1ncnc2c1ncn2CCOCP(=O)(O)O [ADEFOVIR],3.6 µg/mL,–,77 µg/mL,–,1.1 µg/mL,–,–,30 µg/mL,–,–,–,–,–
CC(C)CCCCCOP(=O)(COCCn1cnc2c(N)nc(N)nc21)OCCCCCC(C)C,> 16 µg/mL,> 4 µg/mL,0.8 µg/mL,> 16 µg/mL,> 16 µg/mL,> 4 µg/mL,> 8 µg/mL,0.86 µg/mL,–,–,–,–,–
CC(C)OP(=O)(O)COCCn1cnc2c(N)nc(N)nc21,150 µg/mL,> 100 µg/mL,> 50 µg/mL,> 400 µg/mL,> 400 µg/mL,> 100 µg/mL,> 200 µg/mL,> 50 µg/mL,–,–,–,–,–
Nc1nc(O)c2nc(Br)n(CCOCP(=O)(O)O)c2n1,240 µg/mL,> 100 µg/mL,> 50 µg/mL,–,240 µg/mL,> 100 µg/mL,> 0.16 µg/mL,43 µg/mL,240 µg/mL,> 400 µg/mL,240 µg/mL,240 µg/mL,–
CC(C)OP(=O)(COCCn1cnc2c(N)ncnc21)OC(C)C,> 400 µg/mL,–,30 µg/mL,> 400 µg/mL,> 400 µg/mL,–,> 40 µg/mL,8 µg/mL,–,–,–,–,171 µg/mL
Nc1cc2ncn(CCOCP(=O)(O)O)c2c(O)n1,> 200 µg/mL,–,> 100 µg/mL,–,> 200 µg/mL,–,–,> 100 µg/mL,> 200 µg/mL,> 200 µg/mL,> 200 µg/mL,> 200 µg/mL,–
CC(C)OP(=O)(COCCn1c(Br)nc2c(N)nc(N)nc21)OC(C)C,> 400 µg/mL,> 100 µg/mL,20 µg/mL,> 400 µg/mL,> 400 µg/mL,> 100 µg/mL,> 40 µg/mL,25 µg/mL,> 400 µg/mL,300 µg/mL,> 400 µg/mL,> 400 µg/mL,–
CC(C)OP(=O)(COCCn1cnc2c(O)nc(N)nc21)OC(C)C,240 µg/mL,> 100 µg/mL,> 50 µg/mL,–,400 µg/mL,> 100 µg/mL,13.5 µg/mL,> 50 µg/mL,240 µg/mL,240 µg/mL,240 µg/mL,80 µg/mL,–
CC(C)CCCCCOP(=O)(COCCn1cnc2nc(N)nc(Cl)c21)OCCCCCC(C)C,> 16 µg/mL,> 4 µg/mL,> 5 µg/mL,> 16 µg/mL,> 16 µg/mL,> 4 µg/mL,> 8 µg/mL,5 µg/mL,–,–,–,–,–
Nc1cc(N)c2ncn(CCOCP(=O)(O)O)c2n1,300 µg/mL,> 100 µg/mL,> 50 µg/mL,> 400 µg/mL,300 µg/mL,> 100 µg/mL,142 µg/mL,> 50 µg/mL,> 400 µg/mL,300 µg/mL,> 400 µg/mL,> 400 µg/mL,–
CC(C)OP(=O)(O)COCCn1cnc2c(O)nc(N)nc21,5.7 µg/mL,11 µg/mL,0.3 µg/mL,–,5.3 µg/mL,> 20 µg/mL,> 0.064 µg/mL,0.35 µg/mL,0.64 µg/mL,1.9 µg/mL,1.9 µg/mL,0.64 µg/mL,–
NC1=NC2N=CC=NC2C(=O)N1CCOCP(=O)(O)O (centres undefined),70 µg/mL,> 100 µg/mL,> 50 µg/mL,200 µg/mL,70 µg/mL,> 100 µg/mL,26.5 µg/mL,> 50 µg/mL,150 µg/mL,70 µg/mL,150 µg/mL,150 µg/mL,–
CC(C)CCCCCOP(=O)(COCCn1cnc2c(N)ncnc21)OCCCCCC(C)C,> 3.2 µg/mL,> 4 µg/mL,3 µg/mL,> 3.2 µg/mL,3.2 µg/mL,> 4 µg/mL,–,1 µg/mL,–,–,–,–,–
CC(C)CCCCCOP(=O)(COCCn1cnc2c(O)nc(N)nc21)OCCCCCC(C)C,> 80 µg/mL,> 4 µg/mL,1.1 µg/mL,> 80 µg/mL,> 80 µg/mL,> 4 µg/mL,> 40 µg/mL,1.2 µg/mL,–,–,–,–,–
CC(C)CCCCCOP(=O)(COCCn1cnc2nc(N)nc(O)c21)OCCCCCC(C)C,> 16 µg/mL,> 20 µg/mL,11 µg/mL,> 16 µg/mL,> 16 µg/mL,> 20 µg/mL,> 8 µg/mL,11 µg/mL,–,–,–,–,–
Nc1cccc2c1ncn2CCOCP(=O)(O)O,> 400 µg/mL,> 100 µg/mL,> 50 µg/mL,> 400 µg/mL,> 400 µg/mL,> 100 µg/mL,> 200 µg/mL,> 50 µg/mL,–,–,–,–,–
Nc1nc(F)nc2c1ncn2CCOCP(=O)(O)O,70 µg/mL,40 µg/mL,> 50 µg/mL,150 µg/mL,70 µg/mL,> 100 µg/mL,22.3 µg/mL,> 50 µg/mL,–,–,–,–,–
O=P(O)(O)COCCn1cnc2c(S)ncnc21,> 400 µg/mL,> 100 µg/mL,20 µg/mL,> 400 µg/mL,> 400 µg/mL,> 100 µg/mL,> 200 µg/mL,25 µg/mL,> 400 µg/mL,> 400 µg/mL,> 400 µg/mL,> 400 µg/mL,–
CC(C)OP(=O)(COCCn1c(Br)nc2c(O)nc(N)nc21)OC(C)C,> 400 µg/mL,> 100 µg/mL,> 50 µg/mL,–,> 400 µg/mL,> 100 µg/mL,> 40 µg/mL,> 50 µg/mL,240 µg/mL,240 µg/mL,240 µg/mL,240 µg/mL,–
CCOP(=O)(COCCn1cnc2c(N)ncnc21)OCC,–,> 100 µg/mL,–,–,–,> 100 µg/mL,> 40 µg/mL,–,–,–,–,–,–
Cc1nc(N)nc2c1ncn2CCOCP(=O)(O)O,> 200 µg/mL,> 100 µg/mL,> 50 µg/mL,> 400 µg/mL,400 µg/mL,> 100 µg/mL,30 µg/mL,> 50 µg/mL,–,–,–,–,–
